Read-outs that look alike come from different tables or passages of the source.
How the values were obtained:
[1] = tested on: HaCaT keratinocytes; test: Proliferation of HaCaT keratinocytes; type: cell-based, human; conditions: for EC50: read-out: EC50, inhibition of proliferation
[2] = tested on: SKMEL-188 cells; test: [3H]-thymidine incorporation; type: cell-based, human; conditions: SKMEL-188, 72 h, [3H]-thymidine last 4 h
Summary of the method: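 SKMEL-188 cells were grown in Ham's F-10 with 5% charcoal-treated FBS and synchronized at G0/G1 in serum-free medium. Compounds were added in fresh medium with 5% charcoal-treated FBS for 72 h. [3H]-thymidine (88.0 Ci/mmol) was present at 0.5 μCi/ml final for the last 4 h. Cells were precipitated with 10% TCA and counted by liquid scintillation. Mean ± SD, n=4; one-way ANOVA and t-test.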

[3] = tested on: AbC1 cell line derived from Bomirski hamster melanoma; test: [3H]-thymidine incorporation; type: cell-based
[4] = tested on: melanoma SKMEL-188; test: Colony forming assay; type: cell-based, human; conditions: SKMEL-188, 0.1, 10 and 1000 nM, 6-10 days
Summary of the method: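 SKMEL-188 cells were plated at 500 cells/well in 12-well plates in F10 medium with charcoal-stripped FBS and antibiotic-antimycotic, at 37°C in 5% CO2. They were treated at 0.1, 10 and 1000 nM, with matched ethanol dilution as vehicle control, and grown 6–10 days. Colonies were stained with 0.1% […], then counted and sized from photographs. CFU = colonies/cells plated ×100. Mean ± SEM, n=3 or 4.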

[5] = target: T1, VDR-EGFP fusion protein (Homo sapiens, UniProt P11473); test: VDR translocation into the nucleus; type: cell-based; conditions: SKMEL-188 transduced with pLenti-CMV-VDR-EGFP, 10 nM, 90 min
T1 sequence (P11473 1-427): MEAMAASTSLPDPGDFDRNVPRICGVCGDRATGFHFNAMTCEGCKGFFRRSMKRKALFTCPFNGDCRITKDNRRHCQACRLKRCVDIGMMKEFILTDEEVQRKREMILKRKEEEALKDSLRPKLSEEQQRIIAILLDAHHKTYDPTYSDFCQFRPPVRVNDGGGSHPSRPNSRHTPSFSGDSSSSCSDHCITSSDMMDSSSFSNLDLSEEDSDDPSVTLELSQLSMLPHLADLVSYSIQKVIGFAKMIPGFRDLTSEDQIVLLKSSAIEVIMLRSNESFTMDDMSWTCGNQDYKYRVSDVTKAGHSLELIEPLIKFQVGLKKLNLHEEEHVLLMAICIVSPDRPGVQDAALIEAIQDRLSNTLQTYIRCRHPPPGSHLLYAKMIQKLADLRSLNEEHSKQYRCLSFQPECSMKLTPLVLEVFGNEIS
Summary of the method: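 SKMEL-188 cells were stably transduced with a lentiviral CMV-driven VDR-EGFP fusion construct (10 MOI, 6 μg/ml polybrene). They were exposed to compound for 90 min, fixed in 4% paraformaldehyde, mounted and examined by fluorescence microscopy. In at least 10 fields, cells with fluorescent nuclei were counted and expressed as % of total cells. Student's t-test.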

Compound: C[C@]12CC[C@@H]3C(=CC=C4C[C@@H](O)CC[C@]43C)[C@@H]1CC[C@@H]2C(=O)CO [21(OH)pL, 3β,21-Dihydroxy-9β,10α-pregna-5,7-dien-20-one]
- effect on proliferation of HaCaT cells [1]: no effect
- EC50 ([1]; Homo sapiens): > 1000 nM
- inhibition of DNA synthesis [2]: highest inhibitory potency
- inhibition of DNA synthesis [3]: efficiently inhibited DNA synthesis
- inhibition of colony formation [4]: less potent inhibitory effect
- translocation of VDR-GFP fusion protein into the nucleus [5]: significantly lower

Compound: C=C1CC[C@H](O)C/C1=C/C=C1\CCC[C@]2(C)[C@@H](C(=O)CO)CC[C@@H]12 [21(OH)pD, (5Z,7E)-3β,21-Dihydroxy-9,10-secopregna-5,7,10(19)-trien-20-one]
- EC50 [1]: 40 nM
- inhibition of DNA synthesis [2]: inhibited DNA synthesis
- inhibition of colony formation [4]: best inhibition
- translocation of VDR-GFP fusion protein into the nucleus [5]: efficient translocation

Compound: C=C1/C(=C\C=C2/CCC[C@]3(C)[C@@H]([C@H](C)CCCC(C)(C)O)CC[C@@H]23)C[C@@H](O)C[C@@H]1O [1,25(OH)2D3, reference compound]
- EC50 ([1]; Homo sapiens): 180 nM

Compound: C[C@]12CC[C@H]3C(=CC=C4C[C@@H](O)CC[C@@]43C)[C@@H]1CC[C@@H]2C(=O)CO [21(OH)7DHP, 3β, 21-Dihydroxypregna-5,7-dien-20-one]
- effect on proliferation of HaCaT cells [1]: no effect
- EC50 ([1]; Homo sapiens): > 1000 nM
- inhibition of DNA synthesis [2]: inhibited DNA synthesis
- translocation of VDR-GFP fusion protein into the nucleus [5]: induced translocation
